The text below walks through data of publication PMC3462166 (Journal of the American Chemical Society, 2012).

Assay [1] concerns CD22 (Siglec-2) on B cells. To be noted: ligand targeting chemotherapeutic loaded liposomes; cited from earlier work.
The target in another assay is murine Sn (Mus musculus, UniProt Q62230). To be noted: inhibition of mSn-Fc chimera binding to natural-ligand beads; triplicate, ± SD. The gist of the method:
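Magnetic beads coated with Neu5Acα2-3Galβ1-4GlcNAc were bound by murine sialoadhesin-Fc chimera in the presence of serial dilutions of competitor (9-N-acyl sialoside analogs). Displacement of bead-bound chimera was read by flow cytometry, and IC50 was taken as the concentration needed to displace the bound chimera. Titrations were run in triplicate, with SD from three independent measurements.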

In the next assay the test system is Sn expressing cells. To be noted: liposomes decorated with the ligand; cited from earlier work.
Assay [2] has as its system Sn. The note with it: liposomes decorated with the ligand; cited from earlier work.
For assay [3], the system named is Sn. To be noted: natural ligand in a comparable assay; cited from earlier work.

Values joined by “and” are separate entries in the source; they are usually repeats but may differ in a detail not shown here. Equal values may be shown once.

Chain of murine Sn (Q62230 20-136 limits assumed): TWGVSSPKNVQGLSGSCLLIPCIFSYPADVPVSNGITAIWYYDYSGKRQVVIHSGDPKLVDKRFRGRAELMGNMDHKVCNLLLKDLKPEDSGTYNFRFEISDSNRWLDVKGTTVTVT

On to “9-N-biphenylcarbamoyl-Neu5Acα2-6Galβ1-4GlcNAc [6′-^BPCNeu5Ac]”, for which the “survival in murine model of human B cell lymphoma” value in assay [1] is “prolong life”. As for `CC(=O)NC1C(O)OC(CO)C(OC2OC(CO)C(O)C(OC3(C(=O)O)CC(O)C(NC(C)=O)C(C(O)C(O)CNC(=O)c4ccc(-c5ccccc5)cc4)O3)C2O)C1O` (stereo not drawn) [Compound 1, 9-N-biphenylcarbamoyl-Neu5Acα2-3Galβ1-4GlcNAc], at murine Sn, the concentration for half-maximal inhibition (IC50) was 4.8 µM and 4.82 µM. Further, the “targeting of Sn expressing cells in vitro” value with Sn expressing cells is recorded as “capable of targeting Sn expressing cells in vitro”. Also, the “selectivity for in vivo targeting” value in the assay with Sn [2] is on record as “not sufficiently selective”. For `CC(=O)NC1C(O)OC(CO)C(OC2OC(CO)C(O)C(OC3(C(=O)O)CC(O)C(NC(C)=O)C(C(O)C(O)CNC(=O)c4cc5c(s4)-c4ccccc4OC5)O3)C2O)C1O` (stereo not drawn) [Compound 2, 9-N-(4H-thieno[3,2-c]chromene-2-carbamoyl)-Neu5Acα 2-3Galβ1-4GlcNAc], the IC50 at murine Sn was 0.38 ± 0.04 µM. In the case of Neu5Acα2-3Galβ1-4GlcNAc, the IC50 in the assay on Sn [3] is 1300 µM.

Broadly, the IC50 is the concentration that inhibits the measured activity by half.
